Screening data (PubChem BioAssay)
Most compounds without a hit are left out; they make up all but 2.7% or so of the library.
MsrA inhibitor – bovine MsrA inhibition; inhibition, % at 15.5 µM; hit rate 0.75% among 360,000; purified bovine MsrA, absorbance read-out; in the data active = inhibition above about 4.5%;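 note: 0% = vehicle wells with enzyme and 100% = reference inhibitor wells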
MsrA act – bovine methionine sulfoxide reductase A activation | purified bovine MsrA, absorbance read-out | activation, % at 10.6 µM | hit rate 0.3% among 360,000; in the data active = activation above about 7.5%;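 note: 0% = vehicle and 100% = reference activator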
ASAP1 inh – ASAP1 ArfGAP inhibition; ASAP1-stimulated ARF1 GTP hydrolysis, GDP FP detection; inhibition, % at 16.5 µM; hit rate 0.19% among 360,000; in the data active = inhibition above about 25%;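 note: 0% = vehicle with enzyme and substrate and 100% = no enzyme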
ARFGAP1 inh – rat ARFGAP1 inhibition. Arfgap1-stimulated ARF1 GTP hydrolysis, GDP FP detection. inhibition, % at 16.5 µM. hit rate 0.26% among 360,000;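 active = inhibition above a per-plate limit, mean inhibition of low control wells plus 3 SD, cut at about 25% in these data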;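 note: 0% = DMSO wells with enzyme and 100% = wells lacking Arfgap1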
Target sequence (Q62848 1-136 limits assumed): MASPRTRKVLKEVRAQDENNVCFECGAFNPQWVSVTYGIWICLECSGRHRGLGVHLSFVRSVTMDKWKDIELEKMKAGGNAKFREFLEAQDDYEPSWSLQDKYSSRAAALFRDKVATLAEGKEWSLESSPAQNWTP
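Material: rat Arfgap1 GAP domain (His6, aa 1-136), purified enzyme. Also added: human ARF1(Δ1-17)-GTP substrate. Compound dosing: 16.5 µM single point, 1.26% DMSO. Timing: enzyme reaction 120 min at 25 °C after 20 min preincubation. Signal: GDP detection by fluorescence polarization. Read-out basis: percent inhibition of GAP-stimulated GDP formation, scaled between DMSO and no-Arfgap1 medians.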
Rev-erbA mod – modulators of human Rev-erb alpha DNA binding. Rev-erbα–FITC-DNA binding, fluorescence polarization, 90 min. P20393. activity, % at 10 µM. hit rate 0.79% among 370,000. AID 1259318;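 active = activity above about 14%, limit read from the data; passing the limit was not always enough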;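 note: 0% = DMSO wells with 35 nM protein and 100% = DMSO wells with 750 nM protein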
sPLA2-III inh – Inhibits HGIII-sPLA2 liposome hydrolysis, primary screen | Q9NZ20 | QFRET BODIPY PC-A2 liposome hydrolysis, fluorescence | inhibition, % at 12.2 µM | hit rate 0.56% among 370,000 | AID 743126;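 active = inhibition above mean plus 3 SD of compounds lying within the high and low control bounds, cut at about 19% in these data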;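 note: 0% = median of test compound wells and 100% = no enzyme DMSO wells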
Target sequence (Q9NZ20 whole entry, looked up): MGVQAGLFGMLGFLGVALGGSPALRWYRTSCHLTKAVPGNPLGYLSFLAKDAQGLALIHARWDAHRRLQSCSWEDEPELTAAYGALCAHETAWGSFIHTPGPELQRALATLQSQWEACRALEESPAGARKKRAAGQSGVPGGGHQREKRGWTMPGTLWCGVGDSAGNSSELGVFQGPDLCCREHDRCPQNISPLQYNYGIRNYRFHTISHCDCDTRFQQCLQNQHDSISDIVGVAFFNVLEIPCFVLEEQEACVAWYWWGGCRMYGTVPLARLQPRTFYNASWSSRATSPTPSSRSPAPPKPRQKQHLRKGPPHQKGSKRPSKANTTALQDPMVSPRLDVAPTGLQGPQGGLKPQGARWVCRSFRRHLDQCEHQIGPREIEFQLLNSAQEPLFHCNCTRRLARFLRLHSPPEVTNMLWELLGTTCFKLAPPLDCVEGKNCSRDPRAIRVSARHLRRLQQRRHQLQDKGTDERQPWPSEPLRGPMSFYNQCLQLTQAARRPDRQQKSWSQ
Rev-erbA confirm – confirmation of modulators of human Rev-erb alpha DNA binding. activation, % at 25 µM. AID 1259319. Rev-erb alpha FITC-DNA binding, fluorescence polarization, 90 min. hit rate 61% among 3,000. shares compounds with Rev-erbA mod;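 active = activation at or above a set limit, or at least 3 SD above the negative control mean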;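 note: 0% = 35 nM protein with DMSO and 100% = 750 nM protein high control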
RORg DNA counter – affects RORgamma DNA binding in a Rev-erb alpha counter-screen; shares compounds with Rev-erbA mod; purified RORgamma protein-FITC-DNA binding, fluorescence polarization; IC50, µM; hit rate 8% among 910; AID 1259320;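 active = Compounds whose fitted half-maximal concentration for disrupting protein-DNA binding is below 10 micromolar; the record names Rev-erb in its text, so the target is in doubt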
* hit, by the source's call; i = inactive; . = no result given.

SMILES	MsrA inhibitor	MsrA act	ASAP1 inh	ARFGAP1 inh	Rev-erbA mod	sPLA2-III inh	Rev-erbA confirm	others
COc1ccccc1N=c1oc2cc(O)ccc2cc1C(N)=O	2	-2	10	1	8	-5	.
O=C(CC1Sc2ccccc2NC1=O)NNc1cc(Cl)ccc1Cl (stereo not drawn)	-1	-4	-13	2	-2	-23	.
Cc1cc(C)c(C#N)c(SCC(=O)Nc2ccccc2C)n1	-1	3	-7	20	4	-1	.
O=C(Nc1cccc(C(F)(F)F)c1)c1cc(Br)cc2c1OCC2	-1	-3	6	12	28*	-4	31*	RORg DNA counter=4.5*
COc1ccc(-c2cc(C(F)F)n3ncc(C(=O)NCC4CCCO4)c3n2)cc1 (stereo not drawn)	1	-5	15	8	36*	-4	15
COc1cccc(-n2c(=O)c3ccccc3n3c(=S)[nH]nc23)c1	2	3	-11	-17	-2	8	.
O=C(NCCCN1CCN(CCCNC(=O)c2ccc3c(c2)OCO3)CC1)c1ccc2c(c1)OCO2	-1	-1	-11	5	-3	-1	.
C#Cc1ccccc1OCCCN1CCC(C(O)(c2ccccc2)c2ccccc2)CC1	1	0	-9	5	8	-18	.
COc1ccc(CN(C)C(C#Cc2ccccc2)Cc2ccccc2)c(OC)c1 (stereo not drawn)	.	.	.	.	2	2	.
COC(=O)c1cccc(CC2(C)C(=O)Nc3ccc(OC(F)(F)F)cc32)c1 (stereo not drawn)	1	3	11	-7	18*	2	15*
Cc1nc2c(ccc3nc(NC(=O)c4ccc5c(c4)OCCO5)sc32)s1	0	-2	10	-6	56*	-4	27*
CCOC(=O)[C@@H](CCc1ccccc1)N[C@@H](C)C(=O)N1CCC[C@H]1C(=O)O	.	.	.	.	4	-2	.
CCN(CC)C(=O)CN(c1cccc(Br)c1)S(C)(=O)=O	0	-2	6	-2	2	1	.
Cc1nc(SCC(=O)NCc2ccco2)c2oc3ccccc3c2n1	1	3	7	-10	-5	-3	.
COC(=O)c1cccc(Cn2ccc3ccc(-c4ccc5ccn(C(=O)c6cccc(OC)c6)c5c4)cc32)c1	.	.	.	.	39*	6	54*	RORg DNA counter=i
CCN(C(=O)CSc1nc2nc(C)cc(C)n2n1)c1cccc(C)c1	0	-10	-11	3	3	-1	.
CCOC(=O)NN1C(=O)c2ccccc2NC1C (stereo not drawn)	0	-6	8	14	6	-2	.
CCOc1ccc(Cl)cc1-c1cc(C(=O)NCc2cccc(C(F)(F)F)c2)[nH]n1	0	-1	1	5	-2	-7	.
O=C(O)CCN1C(=O)c2ccc(NC(=O)c3cccs3)cc2C1=O	2	4	8	-7	-1	5	.
COC(=O)c1sccc1NC(=O)c1ccc(C)o1	1	-1	13	3	4	-10	.
CC1(C)S[C@@H]2[C@H](NC(=O)[C@H](C(=O)O)c3cccs3)C(=O)N2[C@H]1C(=O)O	.	.	.	.	9	.	.
Cc1ccc(OCCn2c(NC(=O)c3ccco3)nc3ccccc32)cc1	0	-2	-7	6	30*	-7	13
N#Cc1c(SCC(N)=O)nc2c(c1-c1ccncc1)CCCC2	1	-3	10	-13	2	8	.
CCOC(=O)c1csc(-c2csc(CCNC(=O)c3ccccc3)n2)n1	0	-1	11	2	-5	3	.
CCCCNc1c(-c2ccc(OC)c(SC(C)CC)c2)nc2cnccn12 (stereo not drawn)	0	1	1	-2	-4	3	.
SMILES	MsrA inhibitor	MsrA act	ASAP1 inh	ARFGAP1 inh	Rev-erbA mod	sPLA2-III inh	Rev-erbA confirm	others
CCc1ccccc1NC(=O)c1nnn(CC(=O)Nc2cccc(C)c2)c1N	2	-7	-7	-9	4	-16	.
C[C@@H]1ON(C)[C@H]2C[C@H]3c4[nH]c5c(-c6ccccc6)cccc5c4CCN3C(=O)[C@@H]12	0	.	-8	-1	4	-8	.
O=C(/C=C/c1cccc2ccccc12)NCCC1=CCCCC1	-1	-5	0	10	29*	-2	38*	RORg DNA counter=>40
C[N+]1(C)C2CC[C@H]1CC(OC(=O)C(O)c1ccccc1)C2 (stereo partly drawn)	.	.	.	.	1	.	.
Cc1ccc(C)c(OCc2nnc(NC(=O)c3ccc4c(c3)OCO4)s2)c1	1	0	-9	5	30*	6	10
CCn1cc(C(=O)NCCc2ccc(Cl)cc2)c(=O)c2cc(S(=O)(=O)N(C)C)ccc21	-1	-12	13	7	44*	-1	27*
CCc1cc2cc(C(=O)Nc3ccc(C)cc3)sc2s1	1	-10	-20	2	45*	-4	17*
C/C(=C/c1oc2ccc(O)cc2c1[N+](=O)[O-])N(C)C	2	-4	-1	6	22*	3	25*
N=C1C(c2nc3ccccc3[nH]2)=C(O)CN1c1ccc(CC(=O)O)cc1	1	-9	13	-16	-1	1	.
COc1ccccc1-c1ccc2c(c1)C(C)(Cc1cc(Cl)ccc1C(F)(F)F)C(=O)N2 (stereo not drawn)	1	1	9	0	43*	-9	62*	RORg DNA counter=i
COc1ccccc1C=C(C(=O)c1ccccc1)c1ccccc1	2	-11	1	10	18*	3	5
S=c1[nH]ncn2c1cc1oc3ccccc3c12	0	-3	-1	-10	34*	8	20*
CCOc1ccc(C(=O)Nc2sc3c(c2C(=O)OC)CC(C)(C)NC3(C)C)cc1	0	0	8	-7	70*	3	-9
COc1ccc(CN2CCCC(CO)(Cc3ccc(F)cc3)C2)cc1C (stereo not drawn)	1	-4	16	-7	13*	-7	3
COc1ccc(CC(=O)NNC(=O)c2ccco2)cc1	-1	-4	-7	-1	1	3	.
